The text below walks through data of ChEMBL document CHEMBL1772996, “Bioactive constituents from the roots of Panax japonicus var. major and development of a LC-MS/MS method for distinguishing between natural and artifactual compounds” (J Nat Prod, 2011).

By inhibition is commonly meant the drop in the measured response relative to a control, in per cent. One may read the GI50 as the concentration at which growth is held to half of that of the control. One may read the IC50 as the point on the concentration scale where inhibition reaches its midpoint. The low end stands for higher potency, the high end for lower potency.

The test system of experiment [1] is Neutrophil. The experiment can be described thus: Inhibition of fMLP/CB-stimulated superoxide anion generation in human neutrophils at 30 uM relative to control. The experiment is classed as functional. Put shortly:
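Neutrophils isolated by dextran sedimentation, Ficoll Hypaque and hypotonic lysis, kept in Ca2+-free HBSS pH 7.4 at 4 °C. Given 0.5 mg/mL ferricytochrome c and 1 mM Ca2+, equilibrated 37 °C 2 min, compound 5 min. CB 1 μg/mL for 3 min, then 100 nM fMLP for 10 min. SOD-inhibitable ferricytochrome c reduction followed at 550 nm with stirring; mean ± S.E.M., n = 3–4.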

Experiment [2] concerns Neutrophil. The experiment can be described thus: Inhibition of fMLP/CB-activated human neutrophil degranulation assessed as inhibition of elastase release at 30 uM using MeO-Suc-Ala-Ala-Pro-Val-p-nitroanilide as a substrate after 5 mins relative to control. The experiment is classed as functional. The method, boiled down: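 Isolated human neutrophils (dextran sedimentation, Ficoll Hypaque, hypotonic erythrocyte lysis; >98% viable by trypan blue) at 5×10^5/mL in Ca2+-free HBSS pH 7.4 with 100 μM MeO-Suc-Ala-Ala-Pro-Val-p-nitroanilide. Equilibrated 37 °C 2 min, compound 5 min, then activated with 100 nM fMLP plus 0.5 μg/mL CB. A405 monitored continuously. Expressed as % of initial elastase release rate in drug-free fMLP/CB control; mean ± S.E.M., n = 3–4.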

In a further experiment the test system is KB. The experiment can be described thus: Cytotoxicity against human KB cells assessed as growth inhibition after 3 days by sulforhodamine B assay. The experiment is classed as functional. (In general: Sulforhodamine B stains cellular protein and so reports cell mass.)
The subject of a further experiment is DU-145. The experiment can be described thus: Cytotoxicity against human DU145 cells assessed as growth inhibition after 3 days by sulforhodamine B assay. The experiment is classed as functional.
The next experiment concerns A549. The experiment can be described thus: Cytotoxicity against human A549 cells assessed as growth inhibition after 3 days by sulforhodamine B assay. The experiment is classed as functional, cell-based.
In a further experiment the test system is HCT-8. The experiment can be described thus: Cytotoxicity against human HCT8 cells assessed as growth inhibition after 3 days by sulforhodamine B assay. The experiment is classed as functional, cell-based.
Experiment [3] has as its system Neutrophil. The experiment can be described thus: Inhibition of fMLP/CB-stimulated superoxide anion generation in human neutrophils. Type of experiment: functional, cell-based. The method, boiled down:
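Isolated human neutrophils (dextran sedimentation, Ficoll Hypaque, hypotonic lysis; >98% viable) with 0.5 mg/mL ferricytochrome c and 1 mM Ca2+, 37 °C 2 min, compound 5 min; CB 1 μg/mL 3 min, then 100 nM FMLP 10 min; SOD-inhibitable cytochrome c reduction followed continuously at 550 nm with stirring; mean ± S.E.M., n = 3–4; top concentration 30 μM.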

≈ marks a conversion by molar mass, not a printed value. Calls of active or inactive are those of the source. The rule behind the calls is not given here.

In the case of `C/C(=C/CC[C@](C)(O)[C@H]1CC[C@]2(C)[C@@H]1[C@H](O)C[C@@H]1[C@@]3(C)CC[C@H](O)C(C)(C)[C@@H]3[C@@H](O[C@@H]3O[C@H](CO)[C@@H](O)[C@H](O)[C@H]3O[C@@H]3O[C@H](CO)[C@@H](O)[C@H](O)[C@H]3O)C[C@]12C)CO` [PANAJAPONOL A], the inhibition at 30 µM in the experiment on Neutrophil [1] was 20.3%; with Neutrophil [2] it was 42%. Moreover, the GI50 in the experiment on KB (72 h) was determined as 6.3 µg/mL (≈ 7.71 µM); in the experiment with DU-145 (DU-145, 72 h) it was 7.3 µg/mL (≈ 8.93 µM). Besides, the “growth inhibition (GI)” value in the experiment with A549 and with HCT-8 was “Active” throughout.

On to `CCCCOC(=O)[C@H]1O[C@@H](O[C@H]2CC[C@]3(C)[C@H]4CC=C5[C@@H]6CC(C)(C)CC[C@]6(C(=O)O[C@@H]6O[C@H](CO)[C@@H](O)[C@H](O)[C@H]6O)CC[C@@]5(C)[C@]4(C)CC[C@H]3C2(C)C)[C@H](O[C@@H]2OC[C@@H](O)[C@H](O)[C@H]2O)[C@@H](O)[C@@H]1O`, for which, in the experiment with Neutrophil [3], 21.2 µM corresponded to half-maximal inhibition (IC50). For the same compound, in the experiment with Neutrophil [2], the inhibition at 30 µM is 20%. Moreover, the “growth inhibition (GI)” value in the experiment with KB, in the experiment with DU-145, in the experiment with A549 and in the experiment on HCT-8 was “inactive” in each case.

As for `COC(=O)[C@H]1O[C@@H](O[C@H]2CC[C@]3(C)[C@H]4CC=C5[C@@H]6CC(C)(C)CC[C@]6(C(=O)O[C@@H]6O[C@H](CO)[C@@H](O)[C@H](O)[C@H]6O)CC[C@@]5(C)[C@]4(C)CC[C@H]3C2(C)C)[C@H](O)[C@@H](O)[C@@H]1O[C@@H]1O[C@@H](CO)[C@H](O)[C@H]1O`, the concentration for half-maximal inhibition (IC50) with Neutrophil [3] worked out at 19.7 µM. Also, the inhibition at 30 µM in the experiment with Neutrophil [2] turned out to be 27.5%. Besides, the “growth inhibition (GI)” value in the experiment with KB, in the experiment on DU-145, in the experiment with A549 and in the experiment with HCT-8 was “inactive” in each case.

With `CC(C)=CCC[C@@](C)(O)[C@H]1CC[C@]2(C)[C@@H]1[C@H](O)C[C@@H]1[C@@]3(C)CC[C@H](O[C@@H]4O[C@H](CO)[C@@H](O)[C@H](O)[C@H]4O[C@@H]4O[C@H](CO)[C@@H](O)[C@H](O)[C@H]4O)C(C)(C)[C@@H]3CC[C@]12C`, the “growth inhibition (GI)” value in the experiment on KB, with DU-145, in the experiment on A549 and in the experiment with HCT-8 was “inactive” in each case.

As to `CC(C)=CCC[C@](C)(O)[C@H]1CC[C@]2(C)[C@@H]1[C@H](O)C[C@@H]1[C@@]3(C)CC[C@H](O)C(C)(C)[C@@H]3[C@@H](O[C@@H]3O[C@H](CO)[C@@H](O)[C@H](O)[C@H]3O[C@@H]3O[C@H](CO)[C@@H](O)[C@H](O)[C@H]3O)C[C@]12C` [GINSENOSIDE RF], the inhibition at 30 µM in the experiment on Neutrophil [1] is 8.94%; with Neutrophil [2], 29.5%. Besides, the “growth inhibition (GI)” value with KB, in the experiment with DU-145, with A549 and in the experiment on HCT-8 was “inactive” in each case.

Regarding `CC(C)(O)[C@@H]1CC[C@@](C)([C@H]2CC[C@]3(C)[C@@H]2[C@H](O)C[C@@H]2[C@@]4(C)CC[C@H](O)C(C)(C)[C@@H]4[C@@H](O[C@@H]4O[C@H](CO)[C@@H](O)[C@H](O)[C@H]4O[C@@H]4O[C@H](CO)[C@@H](O)[C@H](O)[C@H]4O)C[C@]23C)O1`, the inhibition at 30 µM in the experiment with Neutrophil [1] is 7.4%; in the experiment with Neutrophil [2], -4.95%. Besides, the “growth inhibition (GI)” value in the experiment on KB, in the experiment on DU-145, in the experiment on A549 and with HCT-8 was “inactive” throughout.

`CC1(C)CC[C@]2(C(=O)O[C@@H]3O[C@H](CO)[C@@H](O)[C@H](O)[C@H]3O)CC[C@]3(C)C(=CC[C@@H]4[C@@]5(C)CC[C@H](O[C@@H]6O[C@H](C(=O)O)[C@@H](O[C@@H]7O[C@@H](CO)[C@H](O)[C@H]7O)[C@H](O)[C@H]6O)C(C)(C)[C@@H]5CC[C@]43C)[C@@H]2C1`: the inhibition at 30 µM with Neutrophil [1] was found to be 14.6%; with Neutrophil [2], 27.6%. Also, the “growth inhibition (GI)” value in the experiment on KB, in the experiment on DU-145, in the experiment with A549 and in the experiment with HCT-8 was “inactive” throughout.

For the compound `CC(C)=CC/C=C(\C)[C@H]1CC[C@]2(C)[C@@H]1[C@H](O)C[C@@H]1[C@@]3(C)CC[C@H](O[C@@H]4O[C@H](CO)[C@@H](O)[C@H](O)[C@H]4O[C@@H]4O[C@H](CO)[C@@H](O)[C@H](O)[C@H]4O)C(C)(C)[C@@H]3CC[C@]12C`, the “growth inhibition (GI)” value in the experiment with KB, in the experiment on DU-145, in the experiment with A549 and in the experiment on HCT-8 was “inactive” each time.

In the case of `CC(C)=CCC[C@](C)(O)[C@H]1CC[C@]2(C)[C@@H]1[C@H](O)C[C@@H]1[C@@]3(C)CC[C@H](O[C@@H]4O[C@H](CO)[C@@H](O)[C@H](O)[C@H]4O[C@@H]4O[C@H](CO)[C@@H](O)[C@H](O)[C@H]4O)C(C)(C)[C@@H]3CC[C@]12C`, the “growth inhibition (GI)” value in the experiment on KB, with DU-145, in the experiment on A549 and in the experiment with HCT-8 was “inactive” throughout.

With `CC[C@H](CC[C@@H](C)[C@H]1CC[C@H]2[C@@H]3CC=C4C[C@@H](O[C@@H]5O[C@H](CO)[C@@H](O)[C@H](O)[C@H]5O)CC[C@]4(C)[C@H]3CC[C@]12C)C(C)C` [SITOGLUSIDE], the figures for the inhibition at 30 µM with Neutrophil [1] and with Neutrophil [2] were 7.45% and 21.7%, respectively. Moreover, the “growth inhibition (GI)” value in the experiment with KB, with DU-145, with A549 and in the experiment with HCT-8 was “inactive” each time.

Consider `CC(C)=CCC[C@](C)(O[C@@H]1O[C@H](CO[C@@H]2O[C@H](CO)[C@@H](O)[C@H](O)[C@H]2O)[C@@H](O)[C@H](O)[C@H]1O)[C@H]1CC[C@]2(C)[C@@H]1[C@H](O)C[C@@H]1[C@@]3(C)CC[C@H](O[C@@H]4O[C@H](CO)[C@@H](O)[C@H](O)[C@H]4O[C@@H]4O[C@H](CO)[C@@H](O)[C@H](O)[C@H]4O)C(C)(C)[C@@H]3CC[C@]12C` [GINSENOSIDE RB1], for which the inhibition at 30 µM in the experiment on Neutrophil [1] stood at 10.8%; in the experiment with Neutrophil [2], 7.36%. Besides, the “growth inhibition (GI)” value in the experiment with KB, with DU-145, in the experiment on A549 and in the experiment on HCT-8 was “inactive” in each case.

In the case of `CC(C)=CCC[C@](C)(O[C@@H]1O[C@H](CO)[C@@H](O)[C@H](O)[C@H]1O)[C@H]1CC[C@]2(C)[C@@H]1[C@H](O)C[C@@H]1[C@@]3(C)CC[C@H](O[C@@H]4O[C@H](CO)[C@@H](O)[C@H](O)[C@H]4O[C@@H]4O[C@H](CO)[C@@H](O)[C@H](O)[C@H]4O)C(C)(C)[C@@H]3CC[C@]12C` [GINSENOSIDE RD], the inhibition at 30 µM in the experiment with Neutrophil [1] was -3.54%; in the experiment with Neutrophil [2] it was 2.88%. In addition, the “growth inhibition (GI)” value with KB, in the experiment with DU-145, in the experiment with A549 and with HCT-8 was “inactive” throughout.

For the compound `CC(C)=CCC[C@](C)(O[C@@H]1O[C@H](CO)[C@@H](O)[C@H](O)[C@H]1O)[C@H]1CC[C@]2(C)[C@@H]1[C@H](O)C[C@@H]1[C@@]3(C)CC[C@H](O)C(C)(C)[C@@H]3[C@@H](O[C@@H]3O[C@H](CO)[C@@H](O)[C@H](O)[C@H]3O)C[C@]12C` [GINSENOSIDE RG1], the inhibition at 30 µM in the experiment on Neutrophil [1] was determined as 14.1%; in the experiment on Neutrophil [2] it was 19%. The “growth inhibition (GI)” value in the experiment with KB, in the experiment on DU-145, in the experiment on A549 and in the experiment on HCT-8 was “inactive” each time.

Consider `CC1(C)CC[C@]2(C(=O)O[C@@H]3O[C@H](CO)[C@@H](O)[C@H](O)[C@H]3O)CC[C@]3(C)C(=CC[C@@H]4[C@@]5(C)CC[C@H](O[C@@H]6O[C@H](C(=O)O)[C@@H](O[C@H]7O[C@@H](CO)[C@H](O)[C@H]7O)[C@H](O[C@@H]7O[C@H](CO)[C@@H](O)[C@H](O)[C@H]7O)[C@H]6O)C(C)(C)[C@@H]5CC[C@]43C)[C@@H]2C1` [STIPULEANOSIDE R2], for which the inhibition at 30 µM in the experiment with Neutrophil [1] was determined as 0.78%; in the experiment on Neutrophil [2], 23.7%. Also, the “growth inhibition (GI)” value in the experiment with KB, in the experiment on DU-145, in the experiment on A549 and in the experiment on HCT-8 was “inactive” in each case.
